Experimental data published in PMC10985026 (Acta Pharmaceutica Sinica. B, 2023).
Read-outs that look alike come from different tables or passages of the source.

Tests used:
[1] = tested on: Renca (kidney cancer) cells; assay: MTT cytotoxicity assay, Renca; format: cell-based, murine; conditions: 48 h, read-out: IC50 Renca
How it was run: (§1)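 Cells were cultured in DMEM/RPMI-1640/MEM with 10% FBS and 1% penicillin–streptomycin at 37 °C, 5% CO2; Renca medium also had 1 mmol/L sodium pyruvate and 2 mmol/L L-glutamine. Cells at about 50% confluence in 96-well plates were exposed to a concentration series for 48 h (DMSO vehicle). MTT was added for 4 h at 37 °C, formazan dissolved in DMSO, and absorbance read on a plate reader. Results are mean ± SD.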

HUVEC = assay: MTT cytotoxicity assay, HUVEC; format: cell-based, human; conditions: 48 h, read-out: IC50 HUVEC
How it was run: as §1

L-929 = assay: MTT cytotoxicity assay, L-929; format: cell-based, murine; conditions: read-out: IC50 L-929
How it was run: as §1

4T1 subcutaneous tumor = assay: Anti-tumor effect in vivo, 4T1 subcutaneous tumor model; parameters: species or system BALB/c mouse; conditions: 4T1-bearing BALB/c mice, after 27 days
How it was run: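 Subcutaneous 4T1 tumours were grown in female BALB/c mice (6–8 weeks, 18–20 g). At about 50 mm3 on day 7, mice were randomised to five groups: PBS, each parent drug alone, the parent drugs combined, or test compound. Dosing was i.v. every two days, with body weight and tumour volume measured regularly. Main organs and blood were collected at study end for safety assessment.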

B16F10 (melanoma) cells = assay: MTT cytotoxicity assay, B16F10; format: cell-based, murine; conditions: read-out: IC50 B16F10
How it was run: as §1

NLRP3 inflammasome = assay: Western blot of NLRP3; format: cell-based, murine; conditions: 4T1, 2 μmol/L, 24 h, compared to control group
How it was run: (§2)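 4T1 cells at about 70% confluence in 6-well plates were treated 24 h with test compound or DMSO vehicle. Protein was extracted in RIPA buffer with PMSF and phosphatase inhibitors, immunoblotted, and detected by enhanced chemiluminescence imaging. Sam50/COX II blots: n = 3.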

Sam50 and COX II = assay: Western blot of Sam50 and COX II; format: cell-based, murine; conditions: 4T1, 2 μmol/L, 24 h
How it was run: as §2

[2] = tested on: 4T1 (breast cancer) cells; assay: MTT cytotoxicity assay, 4T1; format: cell-based, murine; conditions: 48 h, read-out: IC50 4T1
[3] = MTT, mean ± SD of three experiments
[4] = MTT, 48 h, mean ± SD of three experiments

| Structure (SMILES) | IC50 ([1]; Mus musculus, Renca) | IC50 (HUVEC; Homo sapiens, HUVEC) | IC50 (L-929; Mus musculus, L929, 48 h) | relative tumor volume versus PBS group (4T1 subcutaneous tumor) | IC50 (B16F10 (melanoma) cells; Mus musculus, B16-F10, 48 h) | NLRP3 inflammasome expression upregulation (NLRP3 inflammasome) | protein concentrations of Sam50 and COX II (Sam50 and COX II) | IC50 ([2]; Mus musculus) | IC50 [1, 3] | IC50 (HUVEC; [3]) | IC50 (L-929; [4]) | IC50 (B16F10 (melanoma) cells; [4]) | IC50 [2, 3] |
| --- | --- | --- | --- | --- | --- | --- | --- | --- | --- | --- | --- | --- | --- |
| CC(=O)Nc1ccc(O)cc1 [APAP, Acetaminophen] | > 100 µM | > 100 µM | 73.3 ± 0.88 µM | no significant difference | > 100 µM | approximately 1.2 fold | significantly downregulated | > 100 µM |  |  |  |  |  |
| O=C1[O][Pt]2([NH][C@@H]3CCCC[C@H]3[NH]2)[O]C1=O [Oxa, Oxaliplatin] |  |  |  | no significant difference |  |  | no significant effect |  | > 100 µM | 32.5 ± 2.01 µM | 44.6 ± 0.93 µM | 25.9 ± 0.96 µM | 13.4 ± 0.66 µM |
